Source: PubChem BioAssay AID602424 (Sanford-Burnham Center for Chemical Genomics, 2012)
Calls of active or inactive are those of the source.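 The calls were made as follows: active = IC50 at or below 20 µM; inactive = the rest.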

Target: Glucose-6-phosphate 1-dehydrogenase (Homo sapiens) (UniProt P11413)
Test: human G6PD enzyme inhibition selectivity, SAR follow-up, selectivity assay for PfG6PD antimalarial inhibitor project, biochemical, fluorescence, dose response, set 4 (AID 602424)
Conditions: recombinant human G6PD, NADPH-diaphorase-resazurin fluorescence
Procedure, shortened: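 Benchmarks – no-substrate wells as low control · System – human G6PD enzyme · Schedule – 90 min dark incubation, room temperature · Measured by – resazurin-diaphorase fluorescence, Ex 530 nm, Em 590 nm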

Glucose-6-phosphate 1-dehydrogenase (Homo sapiens), sequence (P11413 whole entry, looked up): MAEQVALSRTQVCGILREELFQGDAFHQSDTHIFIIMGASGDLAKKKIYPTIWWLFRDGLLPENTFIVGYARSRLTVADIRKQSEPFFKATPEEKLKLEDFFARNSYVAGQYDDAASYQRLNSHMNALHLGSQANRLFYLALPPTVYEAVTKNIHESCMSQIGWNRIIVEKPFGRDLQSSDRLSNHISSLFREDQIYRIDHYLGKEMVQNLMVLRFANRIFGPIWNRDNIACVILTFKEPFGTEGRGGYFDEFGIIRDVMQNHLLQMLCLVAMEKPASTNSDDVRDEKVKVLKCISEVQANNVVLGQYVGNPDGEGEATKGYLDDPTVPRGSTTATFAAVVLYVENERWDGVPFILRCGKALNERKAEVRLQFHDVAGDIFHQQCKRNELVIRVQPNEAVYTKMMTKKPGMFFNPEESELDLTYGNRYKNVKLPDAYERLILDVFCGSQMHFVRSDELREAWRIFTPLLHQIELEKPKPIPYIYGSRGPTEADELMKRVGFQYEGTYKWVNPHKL

| SMILES | IC50 |
| --- | --- |
| CCN1CCC[C@@H]1CNC(=O)c1ccc2c(c1)NC(=O)c1ccccc1N2 | > 80 µM (inactive) |
| CCN1CCC[C@@H]1CNC(=O)c1ccc2c(c1)NC(=O)c1cccc(C)c1S2 | > 80 µM (inactive) |
| CCN1CCC(NC(=O)c2ccc3c(c2)NC(=O)c2ccccc2S3)C1 (configuration not stated) | > 80 µM (inactive) |
| CCN1CCC[C@@H]1CNC(=O)c1ccc2c(c1)NC(=O)c1cc(C)ccc1S2 | > 80 µM (inactive) |
| CCN1CCC[C@@H]1CNC(=O)c1ccc2c(c1)NC(=O)c1ccc(F)cc1S2 | > 80 µM (inactive) |
| CCCN1CCC(NC(=O)c2ccc3c(c2)NC(=O)c2ccccc2S3)C1 (configuration not stated) | > 80 µM (inactive) |
| CCN1CCC[C@@H]1CNC(=O)c1ccc2c(c1)NC(=O)c1cc(F)ccc1S2 | > 80 µM (inactive) |

Second part, the molecule after the results:

| IC50 | SMILES |
| --- | --- |
| > 80 µM (inactive) | CCCN1CCC[C@@H]1CNC(=O)c1ccc2c(c1)NC(=O)c1ccccc1S2 |
| > 80 µM (inactive) | CCCCCCN1CCCC1CNC(=O)c1ccc2c(c1)NC(=O)c1ccccc1S2 (configuration not stated) |
| > 80 µM (inactive) | CN1CCCCC1CNC(=O)c1ccc2c(c1)NC(=O)c1ccccc1S2 (configuration not stated) |
| > 80 µM (inactive) | CCN1CCCCC1CNC(=O)c1ccc2c(c1)NC(=O)c1ccccc1S2 (configuration not stated) |
| > 80 µM (inactive) | O=C(NCC1CCCCN1)c1ccc2c(c1)NC(=O)c1ccccc1S2 (configuration not stated) |
| > 80 µM (inactive) | O=C(NC[C@H]1CCCN1)c1ccc2c(c1)NC(=O)c1ccccc1S2 |
| > 80 µM (inactive) | CN1CCCC1CNC(=O)c1ccc2c(c1)NC(=O)c1ccccc1S2 (configuration not stated) |
| > 80 µM (inactive) | CCCN1CCCCC1CNC(=O)c1ccc2c(c1)NC(=O)c1ccccc1S2 (configuration not stated) |
| > 80 µM (inactive) | CN1CCC(NC(=O)c2ccc3c(c2)NC(=O)c2ccccc2S3)C1 (configuration not stated) |
| > 80 µM (inactive) | CCCCN1CCCC1CNC(=O)c1ccc2c(c1)NC(=O)c1ccccc1S2 (configuration not stated) |
